Active and inactive are the calls of the source. The calls are words filed in the database; no cut-off is given here.

For experiment [1], the target named is Heterogeneous nuclear ribonucleoprotein U (Homo sapiens) (UniProt Q00839). In words: Binding affinity to HNRNPU in human NCI-H23 cells at 1 uM by mass spectrometry based pull down assay. It is filed as cell-based.
Experiment [2] concerns the target Prefoldin subunit 2 (Homo sapiens) (UniProt Q9UHV9). Description: Binding affinity to PFDN2 in human NCI-H23 cells at 1 uM by mass spectrometry based pull down assay. Format: cell-based.
For experiment [3], the target named is Phosphoribosylformylglycinamidine synthase (Homo sapiens) (UniProt O15067). In words: Binding affinity to PFAS in human NCI-H23 cells at 1 uM by mass spectrometry based pull down assay. It is filed as cell-based.
Experiment [4] has as its target Plastin-2 (Homo sapiens) (UniProt P13796). In words: Binding affinity to LCP1 in human NCI-H358 cells at 1 uM by mass spectrometry based pull down assay. Format: cell-based.
Experiment [5] concerns the target Deoxyuridine 5'-triphosphate nucleotidohydrolase, mitochondrial (Homo sapiens) (UniProt P33316). In words: Binding affinity to DUT in human NCI-H358 cells at 1 uM by mass spectrometry based pull down assay. It is filed as cell-based.
Experiment [6] deals with TGF-beta-activated kinase 1 and MAP3K7-binding protein 1 (Homo sapiens) (UniProt Q15750). In words: Binding affinity to TAB1 in human NCI-H23 cells at 1 uM by mass spectrometry based pull down assay. It is filed as cell-based.
For experiment [7], the target named is Ras GTPase-activating-like protein IQGAP1 (Homo sapiens) (UniProt P46940). In words: Binding affinity to IQGAP1 in human NCI-H358 cells at 1 uM by mass spectrometry based pull down assay. It is filed as cell-based.
The target in experiment [8] is Bifunctional glutamate/proline--tRNA ligase (Homo sapiens) (UniProt P07814). Description: Binding affinity to EPRS in human NCI-H23 cells at 1 uM by mass spectrometry based pull down assay. It is filed as cell-based.
Experiment [9] concerns the target Delta-1-pyrroline-5-carboxylate synthase (Homo sapiens) (UniProt P54886). Description: Binding affinity to ALDH18A1 in human NCI-H23 cells at 1 uM by mass spectrometry based pull down assay. Format: cell-based. The method, boiled down:
(§1)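 NCI-H23 or NCI-H358 cells were grown and lysed. Lysates were incubated overnight at 4 °C with 1 μM biotinylated covalent probe or DMSO, then pulled down on streptavidin beads. Proteins were run on polyacrylamide gels and stained with Coomassie. Bands were excised, digested and identified by mass spectrometry.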

Experiment [10] has as its target ADP-ribosylation factor-like protein 8B (Homo sapiens) (UniProt Q9NVJ2). In words: Binding affinity to ARL8B in human NCI-H23 cells at 1 uM by mass spectrometry based pull down assay. It is filed as cell-based.
For experiment [11], the target named is Spermidine synthase (Homo sapiens) (UniProt P19623). Description: Binding affinity to SRM in human NCI-H23 cells at 1 uM by mass spectrometry based pull down assay. It is filed as cell-based.
Sequence of Spermidine synthase (Homo sapiens) (P19623 whole entry): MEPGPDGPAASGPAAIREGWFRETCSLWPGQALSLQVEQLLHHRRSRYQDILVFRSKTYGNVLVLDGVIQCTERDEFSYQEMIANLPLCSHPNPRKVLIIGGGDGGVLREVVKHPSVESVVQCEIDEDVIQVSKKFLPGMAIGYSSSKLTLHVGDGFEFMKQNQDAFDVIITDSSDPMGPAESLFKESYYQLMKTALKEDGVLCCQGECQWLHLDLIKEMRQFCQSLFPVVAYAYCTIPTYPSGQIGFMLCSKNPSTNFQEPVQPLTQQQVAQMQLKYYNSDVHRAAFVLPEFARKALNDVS
The target in experiment [12] is Lysine--tRNA ligase (Homo sapiens) (UniProt Q15046). Description: Binding affinity to KARS in human NCI-H358 cells at 1 uM by mass spectrometry based pull down assay. It is filed as cell-based.
The target of experiment [13] is Acyl-coenzyme A thioesterase 9, mitochondrial (Homo sapiens) (UniProt Q9Y305). In words: Binding affinity to ACOT9 in human NCI-H23 cells at 1 uM by mass spectrometry based pull down assay. It is filed as cell-based. The method, boiled down: as §1
Sequence of Acyl-coenzyme A thioesterase 9, mitochondrial (Homo sapiens) (Q9Y305 whole entry): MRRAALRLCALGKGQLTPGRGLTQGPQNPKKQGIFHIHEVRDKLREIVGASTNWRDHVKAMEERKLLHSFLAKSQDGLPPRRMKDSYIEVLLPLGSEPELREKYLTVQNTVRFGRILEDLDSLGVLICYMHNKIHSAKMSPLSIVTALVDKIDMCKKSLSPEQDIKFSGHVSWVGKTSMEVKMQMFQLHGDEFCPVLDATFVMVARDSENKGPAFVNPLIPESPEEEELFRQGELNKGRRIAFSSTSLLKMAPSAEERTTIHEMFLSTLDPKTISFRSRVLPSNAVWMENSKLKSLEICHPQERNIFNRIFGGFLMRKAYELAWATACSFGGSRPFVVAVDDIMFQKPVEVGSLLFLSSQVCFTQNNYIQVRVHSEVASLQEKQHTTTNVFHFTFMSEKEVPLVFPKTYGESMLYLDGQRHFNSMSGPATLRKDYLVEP
Experiment [14] addresses Proteasome activator complex subunit 2 (Homo sapiens) (UniProt Q9UL46). In words: Binding affinity to PSME2 in human NCI-H23 cells at 1 uM by mass spectrometry based pull down assay. Format: cell-based.
Experiment [15] concerns the target Protein SET (Homo sapiens) (UniProt Q01105). Description: Binding affinity to SET in human NCI-H358 cells at 1 uM by mass spectrometry based pull down assay. Format: cell-based.
Experiment [16] addresses 80S Ribosome (Homo sapiens) (UniProt P08865+P42677+P62753+P15880+P23396+P61247+P62701+P22090+P46782+P62081+P62241+P46781+P46783+P62280+P25398+P62277+P62263+P62841+P62244+P62249+P08708+P62269+P39019+P60866+P63220+P62266+P62847+P62851+P62854+P62979+P62857+P62273+P62861+P39023+P36578+P46777+Q02878+P18124+P62424+P62917+P32969+P27635+P62906+P62913+P30050+P26373+P40429+P50914+P61313+P18621+Q07020+Q02543+P84098+P46778+P35268+P62829+P62750+P83731+P61254+P61353+P46776+P46779+P47914+P62888+P62899+P62910+P49207+P42766+P18077+Q9Y3U8+P83881+P61927+P61513+P63173+P62891+P62945+P05388+P05386). Description: Binding affinity to RPL17 in human NCI-H358 cells at 1 uM by mass spectrometry based pull down assay. Format: cell-based.

The target of experiment [17] is Signal transducer and activator of transcription 1-alpha/beta (Homo sapiens) (UniProt P42224). In words: Binding affinity to STAT1 in human NCI-H23 cells at 1 uM by mass spectrometry based pull down assay. Format: cell-based.
Sequence of Signal transducer and activator of transcription 1-alpha/beta (Homo sapiens) (P42224 whole entry): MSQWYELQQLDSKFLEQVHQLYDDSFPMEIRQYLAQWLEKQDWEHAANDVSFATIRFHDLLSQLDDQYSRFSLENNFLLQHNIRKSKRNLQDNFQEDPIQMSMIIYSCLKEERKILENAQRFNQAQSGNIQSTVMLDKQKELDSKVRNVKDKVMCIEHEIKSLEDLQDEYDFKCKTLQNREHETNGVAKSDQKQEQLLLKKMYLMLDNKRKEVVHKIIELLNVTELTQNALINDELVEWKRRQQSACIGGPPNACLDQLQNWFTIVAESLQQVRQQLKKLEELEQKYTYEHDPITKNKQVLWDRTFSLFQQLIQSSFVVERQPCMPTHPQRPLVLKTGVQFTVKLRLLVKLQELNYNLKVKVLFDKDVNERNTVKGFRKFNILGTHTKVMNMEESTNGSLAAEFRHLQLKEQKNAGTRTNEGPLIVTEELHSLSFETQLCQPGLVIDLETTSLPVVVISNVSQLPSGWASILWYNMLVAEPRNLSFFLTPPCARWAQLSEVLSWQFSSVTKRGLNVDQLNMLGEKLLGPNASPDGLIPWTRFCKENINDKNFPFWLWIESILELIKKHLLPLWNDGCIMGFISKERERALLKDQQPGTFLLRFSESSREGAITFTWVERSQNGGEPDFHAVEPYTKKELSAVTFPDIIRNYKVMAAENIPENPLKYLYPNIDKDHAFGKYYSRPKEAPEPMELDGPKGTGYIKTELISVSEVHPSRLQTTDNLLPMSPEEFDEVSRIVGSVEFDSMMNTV
The target in experiment [18] is Small proline-rich protein 3 (Homo sapiens) (UniProt Q9UBC9). Description: Binding affinity to SPRR3 in human NCI-H358 cells at 1 uM by mass spectrometry based pull down assay. It is filed as cell-based.
Sequence of Small proline-rich protein 3 (Homo sapiens) (Q9UBC9 whole entry): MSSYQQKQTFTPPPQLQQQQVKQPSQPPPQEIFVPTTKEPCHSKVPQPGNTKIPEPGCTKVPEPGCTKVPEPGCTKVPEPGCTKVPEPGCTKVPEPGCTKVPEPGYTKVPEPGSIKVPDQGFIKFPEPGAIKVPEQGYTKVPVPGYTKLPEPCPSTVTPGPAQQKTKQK
Experiment [19] deals with ATP-dependent RNA helicase DHX15 (Homo sapiens) (UniProt O43143). Description: Binding affinity to DHX15 in human NCI-H358 cells at 1 uM by mass spectrometry based pull down assay. Format: cell-based.
Experiment [20] has as its target T-complex protein 1 subunit theta (Homo sapiens) (UniProt P50990). Description: Binding affinity to CCT8 in human NCI-H358 cells at 1 uM by mass spectrometry based pull down assay. It is filed as cell-based.
Experiment [21] deals with Tropomyosin alpha-3 chain (Homo sapiens) (UniProt P06753). Description: Binding affinity to TPM3 in human NCI-H358 cells at 1 uM by mass spectrometry based pull down assay. Format: cell-based.
Sequence of Tropomyosin alpha-3 chain (Homo sapiens) (P06753 whole entry): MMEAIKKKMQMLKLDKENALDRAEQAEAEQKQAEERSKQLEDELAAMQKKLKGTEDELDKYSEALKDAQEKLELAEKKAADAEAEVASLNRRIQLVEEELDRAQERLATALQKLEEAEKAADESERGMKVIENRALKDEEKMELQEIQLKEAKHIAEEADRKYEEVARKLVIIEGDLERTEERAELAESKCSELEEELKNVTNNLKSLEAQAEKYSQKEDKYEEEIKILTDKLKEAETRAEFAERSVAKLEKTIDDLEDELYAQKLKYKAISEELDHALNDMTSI
In experiment [22] the target is Dual specificity mitogen-activated protein kinase kinase 2 (Homo sapiens) (UniProt P36507). In words: Binding affinity to MAP2K2 in human NCI-H23 cells at 1 uM by mass spectrometry based pull down assay. Format: cell-based.
The target of experiment [23] is Dual specificity mitogen-activated protein kinase kinase 1 (Homo sapiens) (UniProt Q02750). Description: Inhibition of full length human MEK1 (1 to 393 residues) expressed in mammalian expression system assessed as enzyme activity at 10 uM by KINOMEScan assay relative to control. On the set-up: scale not given: the % may be the effect or the level left. The method, boiled down: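 In vitro ATP-site competition binding assay (KinomeScan) across a panel of 456 kinases. Compound was tested at 1 and 10 μM. The read-out is the binding inhibition score relative to control.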

For experiment [24], the system named is BaF3. In words: Antiproliferative activity against mouse BA/F3 cells harboring KRAS G12D mutant after 72 hrs by CellTiter-Glo assay. Format: functional, cell-based. The note with it: BaF3, 72 h.
Experiment [25] concerns the target Serine/threonine-protein kinase Nek8 (Homo sapiens) (UniProt Q86SG6). In words: Inhibition of NEK8 in human SKCO1 cells at 1 uM after 4 hrs using biotin labeled DLKTQNILLDK probe by mass-spectrometric analysis relative to control. Format: cell-based.
Experiment [26] concerns the target Macrophage-stimulating protein receptor (Homo sapiens) (UniProt Q04912). In words: Inhibition of RON in human SKCO1 cells at 1 uM after 4 hrs using biotin labeled IQCAIKSLSR probe by mass-spectrometric analysis relative to control. Format: cell-based.

Sequence of Deoxyuridine 5'-triphosphate nucleotidohydrolase, mitochondrial (Homo sapiens) (P33316 whole entry): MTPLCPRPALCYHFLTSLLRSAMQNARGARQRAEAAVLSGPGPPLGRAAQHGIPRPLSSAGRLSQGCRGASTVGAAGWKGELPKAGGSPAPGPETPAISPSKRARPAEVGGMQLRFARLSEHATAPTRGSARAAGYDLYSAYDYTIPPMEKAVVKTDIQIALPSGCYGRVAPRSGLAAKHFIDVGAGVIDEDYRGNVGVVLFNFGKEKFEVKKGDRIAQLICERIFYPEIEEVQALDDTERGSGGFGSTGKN
Sequence of ADP-ribosylation factor-like protein 8B (Homo sapiens) (Q9NVJ2 whole entry): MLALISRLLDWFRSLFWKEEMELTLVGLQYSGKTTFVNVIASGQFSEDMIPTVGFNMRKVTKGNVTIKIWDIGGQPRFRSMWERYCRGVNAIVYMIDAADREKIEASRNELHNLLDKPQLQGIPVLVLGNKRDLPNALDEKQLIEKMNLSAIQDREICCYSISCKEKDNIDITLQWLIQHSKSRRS
Sequence of Macrophage-stimulating protein receptor (Homo sapiens) (Q04912 25-304 limits assumed): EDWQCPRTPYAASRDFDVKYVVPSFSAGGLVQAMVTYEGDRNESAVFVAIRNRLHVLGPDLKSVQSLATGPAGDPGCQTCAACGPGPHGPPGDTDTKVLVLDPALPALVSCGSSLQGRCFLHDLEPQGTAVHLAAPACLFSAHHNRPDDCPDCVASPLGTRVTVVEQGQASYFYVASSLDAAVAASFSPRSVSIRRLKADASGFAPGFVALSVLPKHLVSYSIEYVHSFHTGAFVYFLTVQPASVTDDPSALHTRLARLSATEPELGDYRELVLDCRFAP
Sequence of Macrophage-stimulating protein receptor (Homo sapiens) (Q04912 310-1400 limits assumed): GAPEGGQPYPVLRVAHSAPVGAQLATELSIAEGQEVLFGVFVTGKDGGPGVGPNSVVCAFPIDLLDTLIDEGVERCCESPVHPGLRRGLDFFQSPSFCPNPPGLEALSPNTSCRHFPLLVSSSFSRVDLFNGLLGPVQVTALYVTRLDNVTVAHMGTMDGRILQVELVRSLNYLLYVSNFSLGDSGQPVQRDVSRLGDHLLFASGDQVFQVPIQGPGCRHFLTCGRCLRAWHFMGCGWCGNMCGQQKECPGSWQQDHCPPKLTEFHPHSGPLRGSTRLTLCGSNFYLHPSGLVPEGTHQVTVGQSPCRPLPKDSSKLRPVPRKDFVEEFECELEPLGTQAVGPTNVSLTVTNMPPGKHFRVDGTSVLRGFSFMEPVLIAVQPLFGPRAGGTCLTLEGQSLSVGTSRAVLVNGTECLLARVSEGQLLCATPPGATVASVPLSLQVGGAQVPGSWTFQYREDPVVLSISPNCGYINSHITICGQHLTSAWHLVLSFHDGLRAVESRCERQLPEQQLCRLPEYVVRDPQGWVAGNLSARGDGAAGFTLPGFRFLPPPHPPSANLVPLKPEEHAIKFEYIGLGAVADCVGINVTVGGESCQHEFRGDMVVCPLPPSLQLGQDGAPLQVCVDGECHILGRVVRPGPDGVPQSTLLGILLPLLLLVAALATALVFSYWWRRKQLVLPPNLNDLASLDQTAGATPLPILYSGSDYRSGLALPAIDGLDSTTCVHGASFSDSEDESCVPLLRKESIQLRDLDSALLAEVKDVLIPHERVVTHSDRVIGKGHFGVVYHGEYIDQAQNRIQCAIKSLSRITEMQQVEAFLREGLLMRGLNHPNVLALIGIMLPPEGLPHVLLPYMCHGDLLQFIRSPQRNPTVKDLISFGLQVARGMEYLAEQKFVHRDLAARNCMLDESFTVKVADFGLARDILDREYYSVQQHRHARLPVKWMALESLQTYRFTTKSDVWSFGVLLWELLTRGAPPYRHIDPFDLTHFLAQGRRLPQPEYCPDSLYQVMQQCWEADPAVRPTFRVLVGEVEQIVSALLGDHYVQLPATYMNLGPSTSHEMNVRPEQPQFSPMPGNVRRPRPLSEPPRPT
Sequence of Prefoldin subunit 2 (Homo sapiens) (Q9UHV9 whole entry): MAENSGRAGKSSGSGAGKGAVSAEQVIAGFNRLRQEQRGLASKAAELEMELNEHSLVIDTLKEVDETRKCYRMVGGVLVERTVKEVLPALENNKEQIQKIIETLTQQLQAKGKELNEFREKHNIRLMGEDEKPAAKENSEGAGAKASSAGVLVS
Sequence of Proteasome activator complex subunit 2 (Homo sapiens) (Q9UL46 whole entry, one chain of several): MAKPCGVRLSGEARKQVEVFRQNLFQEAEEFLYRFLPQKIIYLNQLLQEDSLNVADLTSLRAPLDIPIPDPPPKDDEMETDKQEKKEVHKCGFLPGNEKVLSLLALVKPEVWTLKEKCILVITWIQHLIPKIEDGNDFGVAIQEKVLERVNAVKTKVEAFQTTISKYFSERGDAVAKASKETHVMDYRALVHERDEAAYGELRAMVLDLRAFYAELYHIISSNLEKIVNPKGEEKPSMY
Sequence of Plastin-2 (Homo sapiens) (P13796 whole entry): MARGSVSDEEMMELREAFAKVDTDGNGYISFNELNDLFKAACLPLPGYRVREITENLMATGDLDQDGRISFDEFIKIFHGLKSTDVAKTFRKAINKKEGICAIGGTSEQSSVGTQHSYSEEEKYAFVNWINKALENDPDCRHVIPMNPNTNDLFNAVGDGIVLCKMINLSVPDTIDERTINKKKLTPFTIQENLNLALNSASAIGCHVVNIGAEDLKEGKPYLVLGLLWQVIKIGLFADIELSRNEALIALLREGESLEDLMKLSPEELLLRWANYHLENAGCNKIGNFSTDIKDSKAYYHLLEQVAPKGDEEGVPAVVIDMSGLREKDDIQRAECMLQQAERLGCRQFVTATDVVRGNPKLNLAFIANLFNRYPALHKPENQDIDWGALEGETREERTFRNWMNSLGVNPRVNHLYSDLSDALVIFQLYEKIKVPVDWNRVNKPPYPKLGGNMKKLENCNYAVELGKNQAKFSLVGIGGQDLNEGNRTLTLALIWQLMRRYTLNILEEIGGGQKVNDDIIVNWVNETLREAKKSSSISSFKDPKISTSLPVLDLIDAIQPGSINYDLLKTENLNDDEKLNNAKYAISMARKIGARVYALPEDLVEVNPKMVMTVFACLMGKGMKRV

In the case of `C=CC(=O)Nc1ccccc1Nc1nc(Nc2ccc(N3CCN(CCOCCOCCOCCNC(=O)CCCC[C@@H]4SC[C@@H]5NC(=O)N[C@@H]54)CC3)cc2)ncc1Cl`, the result in experiment [1], in [2], in [3], in experiment [4], in experiment [5] and in [6] was Active. Moreover, the outcome in experiment [7], in experiment [8], in experiment [9], in experiment [10], in [11] and in experiment [12] was Active. Further, the result in [13], in experiment [14], in [15], in [16], in experiment [17] and in experiment [18] was Active. Further, the outcome in experiment [19], in experiment [20], in experiment [21] and in experiment [22] was Active.
As a reminder, the IC50 is the concentration that gives 50% inhibition. As a reminder, the inhibition is the change of the read-out against control, counted positive when it falls. Take `COc1cc(O)c2c(c1)/C=C/C[C@H](O)[C@H](O)C(=O)/C=C\C[C@H](C)OC2=O`: in [23], the Activity was found to be 0.05%. Besides, the IC50 in experiment [24] was 4 nM. In addition, the inhibition in [25] is -9.5%.
`C=CC(=O)Nc1ccccc1Oc1nc(Nc2cnn(CCOC)c2)ncc1Cl`: the inhibition in [26] was -4.2%.

These data come from ChEMBL document CHEMBL4118021, “Studies of TAK1-centered polypharmacology with novel covalent TAK1 inhibitors” (Bioorg Med Chem, 2017).
